# Experiments:
# Pseudomonas aeruginosa = assay: Antibacterial activity against Pseudomonas aeruginosa ATCC 27853 assessed as bacterial growth inhibition incubated for 18 to 24 hrs by broth microdilution method; type: functional; details: time 18-24 hrs
# How it was run: (§1)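 CLSI broth microdilution. Overnight starter cultures (single colony, MHBII, 37 °C, shaking 18–24 h) were diluted by OD600 to 10^6 CFU/mL in MHBII. Two-fold dilutions from […] were made from 10 mg/mL DMSO stocks, then incubated 37 °C for 18-24 h. The MIC was the lowest concentration with no visible growth. Three independent runs, duplicate samples.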
# Acinetobacter baumannii = assay: Antibacterial activity against Acinetobacter baumannii BAA-1605 assessed as bacterial growth inhibition incubated for 18 to 24 hrs by broth microdilution method; type: functional; details: time 18-24 hrs; how it was run: as §1
# Staphylococcus aureus [1] = assay: Antibacterial activity against Staphylococcus aureus ATCC 29213 assessed as bacterial growth inhibition incubated for 18 to 24 hrs by broth microdilution method; type: functional; details: time 18-24 hrs; how it was run: as §1
# Escherichia coli = assay: Antibacterial activity against Escherichia coli ATCC 25922 assessed as bacterial growth inhibition incubated for 18 to 24 hrs by broth microdilution method; type: functional; details: time 18-24 hrs; how it was run: as §1
# Klebsiella pneumoniae = assay: Antibacterial activity against Klebsiella pneumoniae BAA 1705 assessed as bacterial growth inhibition incubated for 18 to 24 hrs by broth microdilution method; type: functional; details: time 18-24 hrs; how it was run: as §1
# Staphylococcus aureus [2] = assay: Antibacterial activity against methicillin resistant Staphylococcus aureus NRS 129 assessed as bacterial growth inhibition incubated for 18 to 24 hrs by broth microdilution method; type: functional; details: time 18-24 hrs
# How it was run: (§2)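 CLSI broth microdilution in MHBII; overnight starter cultures (single MHA colony, 37 °C, shaking) adjusted by OD600 to 10^6 CFU/mL. Compounds from DMSO stocks (10 mg/mL), two-fold series 64–0.5 mg/L. Incubation 37 °C, 18-24 h. MIC = lowest concentration with no visible growth. Three independent determinations, each in duplicate.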
# Staphylococcus aureus [3] = assay: Antibacterial activity against methicillin resistant Staphylococcus aureus NRS 193 assessed as bacterial growth inhibition incubated for 18 to 24 hrs by broth microdilution method; type: functional; details: time 18-24 hrs; how it was run: as §2
# Staphylococcus aureus [4] = assay: Antibacterial activity against methicillin resistant Staphylococcus aureus NRS 194 assessed as bacterial growth inhibition incubated for 18 to 24 hrs by broth microdilution method; type: functional; details: time 18-24 hrs; how it was run: as §2
# Staphylococcus aureus [5] = assay: Synergistic antibacterial activity against Staphylococcus aureus ATCC 29213 assessed as bacterial growth inhibition incubated for 24 hrs in presence of (S)-8''-Bromo-1-ethyl-1'-methyl-2,12''-dioxo-12''H-dispiro[indoline-3,4'-pyrrolidine-2',6''-indolo[2,1-b]quinazoline]-3',3'-dicarbonitrile by checkerboard assay; type: functional
# How it was run: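 Checkerboard in 96-well plates: two-fold serial dilutions, one agent along abscissa, partner antibiotic along ordinate. Wells received ~10⁵ CFU/mL S. aureus ATCC 29213 in MHBII. Incubation 37 °C, 24 h. ΣFIC = FIC A + FIC B, each FIC being combination MIC divided by MIC alone.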
# Staphylococcus aureus [6] = assay: Antibacterial activity against methicillin resistant Staphylococcus aureus NRS 191 assessed as bacterial growth inhibition incubated for 18 to 24 hrs by broth microdilution method; type: functional; details: time 18-24 hrs; how it was run: as §2
# Staphylococcus aureus [7] = assay: Antibacterial activity against methicillin resistant Staphylococcus aureus NRS 192 assessed as bacterial growth inhibition incubated for 18 to 24 hrs by broth microdilution method; type: functional; details: time 18-24 hrs; how it was run: as §2
# Staphylococcus aureus [8] = assay: Antibacterial activity against methicillin resistant Staphylococcus aureus NRS 119 assessed as bacterial growth inhibition incubated for 18 to 24 hrs by broth microdilution method; type: functional; details: time 18-24 hrs; how it was run: as §2
# Staphylococcus aureus [9] = assay: Antibacterial activity against methicillin resistant Staphylococcus aureus NRS 186 assessed as bacterial growth inhibition incubated for 18 to 24 hrs by broth microdilution method; type: functional; details: time 18-24 hrs; how it was run: as §2
# Staphylococcus aureus [10] = assay: Antibacterial activity against vancomycin resistant Staphylococcus aureus […] 12 assessed as bacterial growth inhibition incubated for 18 to 24 hrs by broth microdilution method; type: functional; details: time 18-24 hrs; how it was run: as §2
# Staphylococcus aureus [11] = assay: Antibacterial activity against methicillin resistant Staphylococcus aureus NRS 198 assessed as bacterial growth inhibition incubated for 18 to 24 hrs by broth microdilution method; type: functional; details: time 18-24 hrs; how it was run: as §2
# Staphylococcus aureus [12] = assay: Antibacterial activity against vancomycin resistant Staphylococcus aureus […] 4 assessed as bacterial growth inhibition incubated for 18 to 24 hrs by broth microdilution method; type: functional; details: time 18-24 hrs; how it was run: as §2
# Staphylococcus aureus [13] = assay: Antibacterial activity against methicillin sensitive Staphylococcus aureus ATCC 29213 assessed as bacterial growth inhibition incubated for 18 to 24 hrs by broth microdilution method; type: functional; details: time 18-24 hrs; how it was run: as §2
# [14] = Selectivity ratio of CC50 for African green monkey Vero cells to MIC against Staphylococcus aureus ATCC 29213; type: toxicity, cell-based
# Vero = assay: Cytotoxicity against African green monkey Vero cells assessed as cell viability incubated for 72 hrs by MTT assay; type: toxicity, cell-based; details: chlorocebus sabaeus
# How it was run: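 MTT assay on Vero cells, ~10^3 cells/well, 37 °C, 5% CO2. Compound was added at 24 h (100-12.5 μg/mL) for 72 h, then MTT for 4 h at 37 °C. Formazan was dissolved in DMSO and read at 540 nm. CC50 was the lowest concentration giving 50% viability loss. Doxorubicin positive control; triplicate.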
# Staphylococcus aureus [15] = assay: Bactericidal activity against Staphylococcus aureus ATCC 29213 assessed as reduction in bacterial load at 10 times of MIC incubated for 24 hrs by time kill analysis; type: functional; set-up: scale not given: the % may be the effect or the level left
# How it was run: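 Time-kill assay. ~10^6 CFU/mL in MHBII was exposed to 1X and 10X MIC, 37 °C with shaking for 24 h. Samples were taken at 0, 1, 6 and 24 h, serially diluted in PBS, plated on MHA and incubated 37 °C 18–20 h. Colonies were counted as CFU/mL survivors. Three repeats in duplicate; mean plotted.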
# [16] = Staphylococcus aureus, ATCC 29213, read-out: MIC
Compound,MIC (Pseudomonas aeruginosa) [µg/mL],MIC (Acinetobacter baumannii) [µg/mL],MIC (Staphylococcus aureus [1]; [16]) [µg/mL],MIC (Escherichia coli) [µg/mL],MIC (Klebsiella pneumoniae) [µg/mL],MIC (Staphylococcus aureus [2]) [µg/mL],MIC (Staphylococcus aureus [3]) [µg/mL],MIC (Staphylococcus aureus [4]) [µg/mL],MIC (Staphylococcus aureus [5]) [µg/mL],MIC (Staphylococcus aureus [6]) [µg/mL],MIC (Staphylococcus aureus [7]) [µg/mL],MIC (Staphylococcus aureus [8]) [µg/mL],MIC (Staphylococcus aureus [9]) [µg/mL],MIC (Staphylococcus aureus [10]) [µg/mL],MIC (Staphylococcus aureus [11]) [µg/mL],MIC (Staphylococcus aureus [12]) [µg/mL],MIC (Staphylococcus aureus [13]) [µg/mL],other results
CCN1C(=O)[C@]2(c3cc(Cl)ccc31)C(Cc1c[nH]c3ccccc13)NC1(c3cc(Cl)ccc3-n3c1nc1ccccc1c3=O)C2(C#N)C#N (stereo not given in full),> 64,> 64,0.25,> 64,> 64,,,,,,,,,,,,,
CCN1C(=O)[C@@]2(CN(C)C3(c4cc(I)ccc4-n4c3nc3ccc(Cl)cc3c4=O)C2(C#N)C#N)c2ccccc21 (stereo not given in full),> 64,> 64,1,> 64,> 64,,,,,,,,,,,,,
C[C@@H](O)[C@H]1C(=O)N2C(C(=O)O)=C(S[C@@H]3CN[C@H](C(=O)N(C)C)C3)[C@H](C)[C@H]12 [MEROPENEM],,,0.063,,,4,64,1,0.63,64,8,64,8,8,64,64,0.125,
C[C@H]1COc2c(N3CCN(C)CC3)c(F)cc3c(=O)c(C(=O)O)cn1c23 [LEVOFLOXACIN ANHYDROUS],,,0.125,,64,0.25,32,0.125,0.125,16,4,16,4,32,32,> 64,0.125,MIC (Staphylococcus aureus [1]): 0.25 µg/mL
CCN1C(=O)[C@@]2(CN(C)C3(c4cc(OC)ccc4-n4c3nc3ccccc3c4=O)C2(C#N)C#N)c2ccccc21 (stereo not given in full),> 64,> 64,0.125,> 64,> 64,0.25,0.5,0.5,,0.25,0.5,0.25,0.5,8,0.5,0.5,0.5,selectivity ratio [14]: > 80; Activity (Vero): Non-Toxic
CN[C@H](CC(C)C)C(=O)N[C@H]1C(=O)N[C@@H](CC(N)=O)C(=O)N[C@H]2C(=O)N[C@H]3C(=O)N[C@H](C(=O)N[C@H](C(=O)O)c4cc(O)cc(O)c4-c4cc3ccc4O)[C@H](O)c3ccc(c(Cl)c3)Oc3cc2cc(c3O[C@@H]2O[C@H](CO)[C@@H](O)[C@H](O)[C@H]2O[C@H]2C[C@](C)(N)[C@H](O)[C@H](C)O2)Oc2ccc(cc2Cl)[C@H]1O [VANCOMYCIN],,,,,,,,,,,,,,> 64,,> 64,,Activity (Staphylococcus aureus [15]): 100%
CO[C@H]1/C=C/O[C@@]2(C)Oc3c(C)c(O)c4c(O)c(c(/C=N/N5CCN(C)CC5)c(O)c4c3C2=O)NC(=O)/C(C)=C\C=C\[C@H](C)[C@H](O)[C@@H](C)[C@@H](O)[C@@H](C)[C@H](OC(C)=O)[C@@H]1C [RIFAMPIN],,,0.008,,,,,,0.008,,,,,,,,,
GENTAMICIN,,,,,,,,,0.25,,,,,,,,,MIC (Staphylococcus aureus [1]): 0.25 µg/mL
CN(C)c1ccc(O)c2c1C[C@H]1C[C@H]3[C@H](N(C)C)C(O)=C(C(N)=O)C(=O)[C@@]3(O)C(O)=C1C2=O [MINOCYCLINE],,,0.125,,,,,,0.125,,,,,,,,,
CCN1C(=O)[C@@]2(CN(C)C3(c4ccccc4-n4c3nc3ccccc3c4=O)C2(C#N)C#N)c2ccccc21 (stereo not given in full),> 64,> 64,1,> 64,> 64,,,,,,,,,,,,,

# Reference: ChEMBL document CHEMBL5329147, “Synthesis of tryptanthrin appended dispiropyrrolidine oxindoles and their antibacterial evaluation” (RSC Med Chem, 2023)
